In the library only some 1.9% were active in any assay of this set; here they are far more common.
UHRF1 MBD2 ctr: blocks human UHRF1 binding to methylated DNA; UHRF1 binding to methylated oligo, TR-FRET; Q96T88; inhibition, % at 4.4 µM; hit rate 0.75% among 370,000; in the data active = inhibition above about 21%;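 note: UHRF1 SRA domain binding a hemimethylated CpG hairpin DNA probe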
Target sequence (Q96T88 whole entry, looked up, the tested form may be a part): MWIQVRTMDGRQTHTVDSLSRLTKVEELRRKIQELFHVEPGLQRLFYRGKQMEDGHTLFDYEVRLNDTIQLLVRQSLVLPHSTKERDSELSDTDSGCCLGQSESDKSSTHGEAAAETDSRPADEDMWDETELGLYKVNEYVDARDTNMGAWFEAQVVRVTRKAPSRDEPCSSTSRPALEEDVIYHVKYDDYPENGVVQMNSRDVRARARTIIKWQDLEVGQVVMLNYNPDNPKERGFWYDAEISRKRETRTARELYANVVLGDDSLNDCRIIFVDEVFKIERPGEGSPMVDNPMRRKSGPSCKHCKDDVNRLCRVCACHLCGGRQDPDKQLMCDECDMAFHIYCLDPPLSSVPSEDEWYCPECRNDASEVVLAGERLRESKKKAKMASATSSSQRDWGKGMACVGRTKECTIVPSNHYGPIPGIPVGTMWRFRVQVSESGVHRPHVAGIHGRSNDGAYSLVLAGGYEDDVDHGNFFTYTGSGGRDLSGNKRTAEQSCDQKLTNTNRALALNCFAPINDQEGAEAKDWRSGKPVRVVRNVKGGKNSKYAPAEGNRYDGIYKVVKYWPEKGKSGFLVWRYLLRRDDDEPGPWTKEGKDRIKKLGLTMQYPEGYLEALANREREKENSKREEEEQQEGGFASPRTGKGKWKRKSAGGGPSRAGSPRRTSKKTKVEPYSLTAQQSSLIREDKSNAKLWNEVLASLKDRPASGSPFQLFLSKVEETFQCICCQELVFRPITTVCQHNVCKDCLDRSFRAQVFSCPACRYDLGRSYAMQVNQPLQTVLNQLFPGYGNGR
TDP2 inh: TDP2 (human) inhibition, absorbance primary screen | recombinant TDP2, T5PNP hydrolysis, p-nitrophenol absorbance 415 nm | hit rate 0.34% among 370,000 | inhibition, % at 12.8 µM | AID 720702;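 active = inhibition above the mean of all tested compounds plus 3 SD, set per campaign, cut at about 25% in these data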
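System: recombinant human TDP2 / Amount: 120 nM TDP2 per well / Also added: 5 mM T5PNP chromogenic substrate / Doses: 12.8 µM single point, 1% DMSO / Incubation: 2 h at 37 °C / Detection: p-Nitrophenol epi absorbance / Evaluation: % inhibition relative to enzyme-containing and enzyme-free wells / Repeats: singlicate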
LEDGF integ inh: blocks HIV-1 LEDGF/p75-dependent DNA integration; TR-FRET IN-LEDGF/p75 DNA integration, Eu/Cy5; inhibition, % at 3.7 µM; hit rate 0.64% among 370,000; AID 743269;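 active = inhibition above the screen-wide mean plus 3 SD, cut at about 13% in these data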;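 note: signal is the Cy5 over europium emission ratio at 671 and 618 nm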
Rin1 Abl inh: inhibitors of human Rin1-Abl protein interaction; hit rate 0.4% among 360,000; inhibition, % at 7.35 µM; P00519+Q13671; TR-FRET Rin1/Abl binding, biochemical; in the data active = inhibition above about 5%, passing the limit was not always enough
MBD2 inh: blocks human MBD2 binding to methylated DNA; Q9UBB5; TR-FRET, MBD2 binding to methylated oligonucleotide; inhibition, % at 4.4 µM; hit rate 0.31% among 370,000; in the data active = inhibition above about 13%
IN multimer act: counter-screen for LEDGF/p75 integration inhibitors: HIV-1 integrase multimerization activators | shares compounds with LEDGF integ inh | TR-FRET HIV-1 integrase multimerization, biochemical | activation, % at 7.7 µM | hit rate 17% among 2,000 | AID 1053131; in the data active = activation above about 8.9%
TRFRET interf: TR-FRET optical interference, LEDGF/p75 integration counter-screen; shares compounds with LEDGF integ inh; TR-FRET optical interference counterscreen, HIV-1 IN multimerization; inhibition, % at 7.7 µM; 2,000 tested, under 10 active; AID 1053135;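 active = inhibition above the mean over all tested compounds plus 3 SD, which no compound reached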
LEDGF integ conf: LEDGF/p75-dependent HIV-1 integration inhibition, confirmation; inhibition, % at 3.7 µM; AID 1053136; hit rate 36% among 2,000; TR-FRET LEDGF/p75-dependent HIV-1 integration, biochemical; shares compounds with LEDGF integ inh; in the data active = inhibition above about 14%
Of the large screens only hits and unclear results are named; the others gave an inactive call (follow-up assays come after a bar, where shown).

CCC(C)[C@H](NC(=O)[C@H](Cc1ccccc1)NC(=O)OC(C)(C)C)C(=O)NCc1ccccc1Br (some centres not stated)	none (no result: Rin1 Abl inh)
CC1(C(=O)NCCC(F)(F)F)Cc2c(-c3cccc(C(N)=O)c3)ccnc2O1 (configuration not stated)	LEDGF integ inh 14.2 | IN multimer act inactive | TRFRET interf inactive | LEDGF integ conf inactive
COc1ccccc1Nc1nc(N)nc(CN2CCN(c3ccccc3F)CC2)n1	none
CC(C)(C)c1ccc(S(=O)(=O)/N=C2\C=C(NS(=O)(=O)c3ccccc3)C(=O)c3ccccc32)cc1	LEDGF integ inh 16.2 | IN multimer act inactive | TRFRET interf inactive | LEDGF integ conf inactive
Cc1ccc(CNc2ccc(O)cc2)cc1	LEDGF integ inh 19.8 | IN multimer act 11.1 | TRFRET interf inactive | LEDGF integ conf 31.1
CC1(C(=O)NS(=O)(=O)C2CC2)CCN(C(=O)COc2ccc(Cl)cc2Cl)C1 (configuration not stated)	LEDGF integ inh 14 | IN multimer act inactive | TRFRET interf inactive | LEDGF integ conf inactive
COC(=O)[C@]12CCCCC=C1N(Cc1ccc(OC)cc1)C(=O)[C@@H]2CC(=O)N1CCOCC1	none (no result: Rin1 Abl inh)
CN(c1ccc(C(=O)COC(=O)C2CC2)cc1)S(C)(=O)=O	LEDGF integ inh 31 | IN multimer act inactive | TRFRET interf inactive | LEDGF integ conf inactive
COc1ccccc1N1CCN(Cc2nc(N)nc(Nc3ccc(C)c(Cl)c3)n2)CC1	LEDGF integ inh 13 | IN multimer act inactive | TRFRET interf inactive | LEDGF integ conf inactive
O=C1NC(c2cccc(Br)c2)=N/C1=C\c1ccco1	LEDGF integ inh 20.7 | IN multimer act inactive | TRFRET interf inactive | LEDGF integ conf inactive
O=c1[nH]c2cc(Br)c(Br)nc2[nH]1	none (no result: Rin1 Abl inh)
COc1cccc(=O)c2c(C)n(CC(=O)c3ccccc3)c(C)c12	LEDGF integ inh 51.1 | IN multimer act inactive | TRFRET interf inactive | LEDGF integ conf inactive
CN(CCO)c1cccc2c1S(=O)(=O)N(Cc1cn(Cc3cccc(C(F)(F)F)c3)nn1)Cc1ccccc1O2	none (no result: Rin1 Abl inh)
Cc1cccc(N2CCN(C(=O)c3cc(S(=O)(=O)N(C)C)ccc3Cl)CC2)c1C	none (no result: Rin1 Abl inh)
O=c1cc2oc3cc(O)c(O)cc3c(-c3ccccc3[N+](=O)[O-])c-2cc1O	UHRF1 MBD2 ctr 41.2, LEDGF integ inh 86.0, Rin1 Abl inh 64.8 | IN multimer act 10.9 | TRFRET interf inactive | LEDGF integ conf 85.6
Fc1ccc(C2=Nc3cccc4cccc(c34)N2)cc1	none
COc1ccc(S(=O)(=O)N2CCCCCC2)c2ccccc12	none (no result: Rin1 Abl inh)
COc1ccc(-c2noc(C3CCCN(C(=O)Nc4ccc(C)c(F)c4)C3)n2)cc1 (configuration not stated)	none (no result: Rin1 Abl inh)
CCC1(CC)Cc2ccccc2-c2nc(NCCCO)[nH]c(=O)c21	LEDGF integ inh 14 | IN multimer act inactive | TRFRET interf inactive | LEDGF integ conf inactive
COc1ccc(-n2nc3cc(C)c(N)cc3n2)cc1Cl	LEDGF integ inh 14.8 | IN multimer act inactive | TRFRET interf inactive | LEDGF integ conf inactive
COc1cc(C(=O)Nc2nc(C)cc(C)n2)cc(OC)c1OC	LEDGF integ inh 59 | IN multimer act inactive | TRFRET interf inactive | LEDGF integ conf inactive
COCCn1c(=N)c(C(=O)NCCc2ccc(OC)cc2)cc2c(=O)n3cccc(C)c3nc21	none
